Laboratory results from ChEMBL document CHEMBL5055631, “Antitumor properties of novel sesquiterpene lactone analogs as NFκB inhibitors that bind to the IKKβ ubiquitin-like domain (ULD)” (Eur J Med Chem, 2021).

Assays:
Format in all cases: functional
TK-10 = assay: Anticancer activity against human TK-10 cells assessed as cell growth inhibition incubated for 48 hrs by SRB method
Summary of the method: (§1)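 NCI-60 panel, SRB assay. Cells grown in RPMI 1640 with 5% FBS and 2 mM L-glutamine, seeded at 5,000–40,000 cells/well depending on doubling time, and preincubated 24 h at 37 °C with 5% CO2. Time-zero plates were TCA-fixed. Compounds came from DMSO stocks and were tested at 100 μM, 10 μM, 1 μM, 0.1 μM and 10 nM for 48 h. Cells were fixed with cold TCA and stained with 0.4% SRB, and the dye was solubilized in 10 mM Tris base with A515 read.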

UACC-62 = assay: Anticancer activity against human UACC-62 cells assessed as cell growth inhibition incubated for 48 hrs by SRB method; summary of the method: as §1
HCT-116 = assay: Anticancer activity against human HCT-116 cells assessed as cell growth inhibition incubated for 48 hrs by SRB method
Summary of the method: (§2)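 NCI-60 panel (DTP). Cells in RPMI 1640 with 5% FBS, 2 mM L-glutamine, seeded at 5,000–40,000 per well by doubling time and preincubated 24 h at 37 °C, 5% CO2. Time-zero plates TCA-fixed. DMSO stocks diluted in medium with gentamicin, tested at 100 μM, 10 μM, 1 μM, 0.1 μM and 10 nM for 48 h. Cells fixed with cold TCA, stained with SRB, absorbance read at 515 nm.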

HOP-92 = assay: Anticancer activity against human HOP-92 cells assessed as cell growth inhibition incubated for 48 hrs by SRB method
MOLT-4 = assay: Anticancer activity against human MOLT-4 assessed as cell growth inhibition incubated for 48 hrs by SRB method
NCI-H522 = assay: Anticancer activity against human NCI-H522 cells assessed as cell growth inhibition incubated for 48 hrs by SRB method
RPMI-8226 = assay: Anticancer activity against human RPMI-8226 cells assessed as cell growth inhibition incubated for 48 hrs by SRB method
OVCAR-8 = assay: Anticancer activity against human OVCAR-8 cells assessed as cell growth inhibition incubated for 48 hrs by SRB method; summary of the method: as §2
U-251 = assay: Anticancer activity against human U-251 cells assessed as cell growth inhibition incubated for 48 hrs by SRB method; summary of the method: as §1
M14 = assay: Anticancer activity against human M14 cells assessed as cell growth inhibition incubated for 48 hrs by SRB method; summary of the method: as §2
HCT-15 = assay: Anticancer activity against human HCT-15 cells assessed as cell growth inhibition incubated for 48 hrs by SRB method; summary of the method: as §2
SNB-75 = assay: Anticancer activity against human SNB-75 cells assessed as cell growth inhibition incubated for 48 hrs by SRB method
A549 = assay: Anticancer activity against human A549 cells assessed as cell growth inhibition incubated for 48 hrs by SRB method; summary of the method: as §2
SR = assay: Anticancer activity against human SR cells assessed as cell growth inhibition incubated for 48 hrs by SRB method; summary of the method: as §2
786-0 = assay: Anticancer activity against human 786-0 cells assessed as cell growth inhibition incubated for 48 hrs by SRB method; summary of the method: as §2
MDA-MB-435 = assay: Anticancer activity against human MDA-MB-435 cells assessed as cell growth inhibition incubated for 48 hrs by SRB method; summary of the method: as §2
MDA-MB-468 = assay: Anticancer activity against human MDA-MB-468 cells assessed as cell growth inhibition incubated for 48 hrs by SRB method; summary of the method: as §2
CCRF-CEM = assay: Anticancer activity against human CCRF-CEM cells assessed as cell growth inhibition incubated for 48 hrs by sulforhodamine B assay
NCI-H226 = assay: Anticancer activity against human NCI-H226 cells assessed as cell growth inhibition incubated for 48 hrs by SRB method; summary of the method: as §2
NCI-H460 = assay: Anticancer activity against human NCI-H460 cells assessed as cell growth inhibition incubated for 48 hrs by SRB method; summary of the method: as §2
NCI-H23 = assay: Anticancer activity against human NCI-H23 cells assessed as cell growth inhibition incubated for 48 hrs by SRB method; summary of the method: as §2
HOP-62 = assay: Anticancer activity against human HOP-62 cells assessed as cell growth inhibition incubated for 48 hrs by SRB method; summary of the method: as §2
COLO 205 = assay: Anticancer activity against human COLO 205 cells assessed as cell growth inhibition incubated for 48 hrs by SRB method
EKVX = assay: Anticancer activity against human EKVX cells assessed as cell growth inhibition incubated for 48 hrs by SRB method; summary of the method: as §2
HCC 2998 = assay: Anticancer activity against human HCC 2998 cells assessed as cell growth inhibition incubated for 48 hrs by SRB method; summary of the method: as §2
HT-29 = assay: Anticancer activity against human HT29 cells assessed as cell growth inhibition incubated for 48 hrs by SRB method; summary of the method: as §2
HL-60(TB) = assay: Anticancer activity against human HL-60(TB) cells assessed as cell growth inhibition incubated for 48 hrs by SRB method
SF-268 = assay: Anticancer activity against human SF-268 cells assessed as cell growth inhibition incubated for 48 hrs by SRB method; summary of the method: as §2
OVCAR-5 = assay: Anticancer activity against human OVCAR-5 cells assessed as cell growth inhibition incubated for 48 hrs by SRB method
KM12 = assay: Anticancer activity against human KM12 cells assessed as cell growth inhibition incubated for 48 hrs by SRB method; summary of the method: as §2
K562 = assay: Anticancer activity against human K562 cells assessed as cell growth inhibition incubated for 48 hrs by SRB method
PC-3 = assay: Anticancer activity against human PC-3 cells assessed as cell growth inhibition incubated for 48 hrs by SRB method; summary of the method: as §2
Malme-3M = assay: Anticancer activity against human MALME-3M cells assessed as cell growth inhibition incubated for 48 hrs by SRB method
SF-295 = assay: Anticancer activity against human SF-295 cells assessed as cell growth inhibition incubated for 48 hrs by SRB method; summary of the method: as §2
SF-539 = assay: Anticancer activity against human SF-539 cells assessed as cell growth inhibition incubated for 48 hrs by SRB method
SW-620 = assay: Anticancer activity against human SW-620 cells assessed as cell growth inhibition incubated for 48 hrs by SRB method
RXF 393 = assay: Anticancer activity against human RXF 393 cells assessed as cell growth inhibition incubated for 48 hrs by SRB method; summary of the method: as §2
LOX IMVI = assay: Anticancer activity against human LOX IMVI cells assessed as cell growth inhibition incubated for 48 hrs by SRB method
SNB-19 = assay: Anticancer activity against human SNB-19 cells assessed as cell growth inhibition incubated for 48 hrs by SRB method; summary of the method: as §2
[1] = Anticancer activity against human HS 578T cells assessed as cell growth inhibition incubated for 48 hrs by SRB method
UO-31 = assay: Anticancer activity against human UO-31 cells assessed as cell growth inhibition incubated for 48 hrs by SRB method
Summary of the method: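 NCI-60 panel, SRB assay. Time-zero plates were TCA-fixed. Compounds came from DMSO stocks and were tested at 100 μM, 10 μM, 1 μM, 0.1 μM and 10 nM for 48 h. Cells were fixed with cold TCA and stained with 0.4% SRB, and the dye was solubilized in 10 mM Tris base with A515 read.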

T47D = assay: Anticancer activity against human T47D cells assessed as cell growth inhibition incubated for 48 hrs by SRB method; summary of the method: as §2
CAKI-1 = assay: Anticancer activity against human CAKI-1 cells assessed as cell growth inhibition incubated for 48 hrs by SRB method; summary of the method: as §2
BT-549 = assay: Anticancer activity against human BT-549 cells assessed as cell growth inhibition incubated for 48 hrs by SRB method; summary of the method: as §2
IGROV-1 = assay: Anticancer activity against human IGROV-1 cells assessed as cell growth inhibition incubated for 48 hrs by SRB method; summary of the method: as §2
UACC-257 = assay: Anticancer activity against human UACC-257 assessed as cell growth inhibition incubated for 48 hrs by SRB method; summary of the method: as §1
OVCAR-4 = assay: Anticancer activity against human OVCAR-4 cells assessed as cell growth inhibition incubated for 48 hrs by SRB method
SK-MEL-28 = assay: Anticancer activity against human SK-MEL-28 cells assessed as cell growth inhibition incubated for 48 hrs by SRB method; summary of the method: as §2
MDA-MB-231 = assay: Anticancer activity against human MDA-MB-231 cells assessed as cell growth inhibition incubated for 48 hrs by SRB method; summary of the method: as §2
A498 = assay: Anticancer activity against human A498 cells assessed as cell growth inhibition incubated for 48 hrs by SRB method; summary of the method: as §2
ACHN = assay: Anticancer activity against human ACHN cells assessed as cell growth inhibition incubated for 48 hrs by SRB method; summary of the method: as §2
DU-145 = assay: Anticancer activity against human DU-145 cells assessed as cell growth inhibition incubated for 48 hrs by SRB method; summary of the method: as §2
NCI/ADR-RES = assay: Anticancer activity against human NCI/ADR-RES cells assessed as cell growth inhibition incubated for 48 hrs by SRB method; summary of the method: as §2
MCF7 = assay: Anticancer activity against human MCF7 cells assessed as cell growth inhibition incubated for 48 hrs by SRB method; summary of the method: as §2

## C=C1C(=O)O[C@@H]2C3O[C@]3(C)CC/C=C(\C)CC[C@@H]12 (some centres undefined)
TK-10
  GI50: 10000 nM
UACC-62
  GI50: 3480 nM
HCT-116
  GI50: 10000 nM

## C=C1C(=O)O[C@H]2[C@H]1CC/C(COC(=O)NCCc1ccc(Br)cc1)=C\CC[C@@]1(C)O[C@@H]21
HOP-92
  GI50: 1280 nM
MOLT-4
  GI50: 1690 nM
NCI-H522
  GI50: 1160 nM
RPMI-8226
  GI50: 620 nM
OVCAR-8
  GI50: 1560 nM
U-251
  GI50: 1400 nM
M14
  GI50: 1260 nM
HCT-15
  GI50: 1010 nM
SNB-75
  GI50: 1200 nM
A549
  GI50: 2590 nM
SR
  GI50: 430 nM
786-0
  GI50: 1490 nM
MDA-MB-435
  GI50: 1580 nM
MDA-MB-468
  GI50: 840 nM
CCRF-CEM
  GI50: 270 nM
NCI-H226
  GI50: 1720 nM
NCI-H460
  GI50: 2060 nM
NCI-H23
  GI50: 1720 nM
HOP-62
  GI50: 1990 nM
COLO 205
  GI50: 1820 nM
EKVX
  GI50: 1540 nM
HCC 2998
  GI50: 1710 nM
HT-29
  GI50: 1320 nM
HL-60(TB)
  GI50: 1060 nM
SF-268
  GI50: 1560 nM
OVCAR-5
  GI50: 980 nM
KM12
  GI50: 1950 nM
HCT-116
  GI50: 470 nM
K562
  GI50: 530 nM
PC-3
  GI50: 1730 nM
Malme-3M
  GI50: 2090 nM
SF-295
  GI50: 3810 nM
SF-539
  GI50: 1460 nM
SW-620
  GI50: 710 nM
RXF 393
  GI50: 1320 nM
LOX IMVI
  GI50: 1180 nM
SNB-19
  GI50: 1390 nM
[1]
  GI50: 410 nM

## C=C1C(=O)O[C@H]2[C@H]1CC/C(COC(=O)NCCc1cccc(OC)c1)=C\CC[C@@]1(C)O[C@@H]21
HOP-92
  GI50: 1840 nM
MOLT-4
  GI50: 2090 nM
NCI-H522
  GI50: 1020 nM
RPMI-8226
  GI50: 910 nM
OVCAR-8
  GI50: 1780 nM
UO-31
  GI50: 670 nM
TK-10
  GI50: 1190 nM
M14
  GI50: 1290 nM
T47D
  GI50: 3430 nM
HCT-15
  GI50: 1020 nM
SNB-75
  GI50: 1470 nM
CAKI-1
  GI50: 2350 nM
A549
  GI50: 7280 nM
BT-549
  GI50: 1560 nM
SR
  GI50: 510 nM
786-0
  GI50: 2260 nM
MDA-MB-435
  GI50: 1580 nM
IGROV-1
  GI50: 1530 nM
MDA-MB-468
  GI50: 850 nM
CCRF-CEM
  GI50: 340 nM
NCI-H226
  GI50: 1570 nM
NCI-H460
  GI50: 3940 nM
UACC-62
  GI50: 6230 nM
UACC-257
  GI50: 1990 nM
OVCAR-4
  GI50: 1260 nM
NCI-H23
  GI50: 1860 nM
HOP-62
  GI50: 4390 nM
SK-MEL-28
  GI50: 1730 nM
COLO 205
  GI50: 1550 nM
EKVX
  GI50: 1780 nM
MDA-MB-231
  GI50: 890 nM
A498
  GI50: 2950 nM
HCC 2998
  GI50: 1680 nM
HT-29
  GI50: 1140 nM
HL-60(TB)
  GI50: 1360 nM
ACHN
  GI50: 1370 nM
DU-145
  GI50: 1390 nM
SF-268
  GI50: 1780 nM
OVCAR-5
  GI50: 990 nM
KM12
  GI50: 4270 nM
HCT-116
  GI50: 710 nM
K562
  GI50: 610 nM
PC-3
  GI50: 1610 nM
Malme-3M
  GI50: 1840 nM
SF-295
  GI50: 7260 nM
SF-539
  GI50: 1490 nM
SW-620
  GI50: 520 nM
RXF 393
  GI50: 1120 nM
LOX IMVI
  GI50: 1340 nM
SNB-19
  GI50: 1430 nM
[1]
  GI50: 490 nM
NCI/ADR-RES
  GI50: 2250 nM
MCF7
  GI50: 2300 nM
